# In paper PMC4165341 (ACS nano, 2011):
# How the values were obtained:
# [1] = target: T1, mOR174-9 (mOR-EG), His-tagged, nanotube device (Mus musculus, UniProt Q920P2); experiment: carbon nanotube transistor current change; type: binding; conditions: digitonin micelle device; eugenol vapor in N2, 50% RH (2 ppm in Figure 2)
# T1 sequence (Q920P2 1-313): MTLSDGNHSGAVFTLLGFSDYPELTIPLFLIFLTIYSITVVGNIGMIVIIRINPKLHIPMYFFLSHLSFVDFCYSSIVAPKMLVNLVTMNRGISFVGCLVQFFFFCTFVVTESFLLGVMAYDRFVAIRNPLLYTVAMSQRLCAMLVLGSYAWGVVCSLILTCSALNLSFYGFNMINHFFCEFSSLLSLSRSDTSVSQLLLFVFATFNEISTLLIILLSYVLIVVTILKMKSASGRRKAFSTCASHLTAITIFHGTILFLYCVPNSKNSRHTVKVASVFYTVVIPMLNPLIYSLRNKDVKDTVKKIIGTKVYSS
# In short: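 Receptor solubilised from crude plasma membranes in 6.76 mM digitonin, captured on Ni-magnetic beads (1 h, 4 °C), eluted in 4.88 mM digitonin/acetate pH 4.0, readjusted to pH 8.0, used immediately. Back-gated nanotube transistors (on/off >1000) treated with 11.3 mM NTA-NH2 (2 h), then 11.3 mM NiCl2; receptor deposited 30 min, room temperature. Current recorded under computer-controlled humidity, temperature and vapor flow.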
# [2] = target: T2, mOR256-17, His-tagged, nanotube device (Mus musculus, UniProt P23275); experiment: carbon nanotube transistor current change; type: binding; conditions: odorant vapor in N2, 50% RH, concentration not given
# T2 sequence (P23275 1-312): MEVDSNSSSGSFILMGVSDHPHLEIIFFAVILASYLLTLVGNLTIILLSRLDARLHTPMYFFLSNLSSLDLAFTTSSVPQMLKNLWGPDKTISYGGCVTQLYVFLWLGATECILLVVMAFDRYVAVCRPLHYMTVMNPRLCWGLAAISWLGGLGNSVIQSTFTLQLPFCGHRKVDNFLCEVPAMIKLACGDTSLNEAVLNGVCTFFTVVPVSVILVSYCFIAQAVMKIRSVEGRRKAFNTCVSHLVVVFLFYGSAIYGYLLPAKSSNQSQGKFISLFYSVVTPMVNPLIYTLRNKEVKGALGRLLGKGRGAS
smiles,measurement,setting,value
C=CCc1ccc(O)c(OC)c1 [eugenol],mOR 174-9 / micelle nanotube,[1],+20.9±4.6%
same,mOR 256-17 / nanodisc nanotube,[2],+33.6±8.3%
